Assay outcomes deposited in PubChem by several laboratories.
Shown are actives, neighbours in structure and some others; about 2.3% of the full set was active somewhere.
TWEAK Fn14 block – TWEAK-Fn14 signaling inhibition. TWEAK-stimulated Fn14 reporter cells, luciferase luminescence, 8 h. AID 1159606. actives 2% (n = 360,000). inhibition, % at 10 µM; in the data active = inhibition above about 50%
FN deposit inh – fibronectin deposition inhibition. AH1F fibroblasts, Alexa488-fibronectin deposition fluorescence, overnight. inhibition, % at 12.6 µM. actives 0.086% (n = 350,000). AID 743247;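 active = mean inhibition across replicates of 30% or more, regardless of how many single replicates reach that level; inconclusive = mean under 30% yet at least half of replicates reach 30%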;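 note: positive control wells lacked labelled fibronectin entirely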
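Assay system: AH1F fibroblasts / Quantity: 10000 cells per well / Medium: DMEM plus 2% serum, read in PBS / Reagent: labelled fibronectin 24 nM / Dosing: single dose, pinned / Times: 1 h cell attachment, overnight exposure to compound and label / Signal: fluorescence, ex 485 nm, em 525 nm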
EWS-Fli inh – inhibitors of EWS/Fli oncoprotein transcriptional activity; A673 NR0B1-luciferase reporter, viability-normalised; inhibition, % at 12.6 µM; actives 0.67% (n = 350,000); AID 651661;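 active = mean inhibition of at least 50% after viability correction, with every replicate also passing that limit; inconclusive = mean reaches 50% but only one of two replicates passes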;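 note: firefly luciferase signal divided by Alamar Blue viability fluorescence both relative to DMSO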
TROY NFkB inh – TROY signaling inhibition; Q293 LMP1-TROYcd NF-kB luciferase reporter, 4 h; inhibition, % at 10 µM; actives 0.98% (n = 360,000); AID 1347056;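 active = compounds whose plate-normalised and pattern-corrected inhibition of the luciferase reporter signal at the single screening dose is 50% or more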
LGR2 antag – blocks bursicon-induced cAMP signaling via Drosophila LGR2; HEK293 LGR2, CRE-luciferase, bursicon-stimulated, 4 h; inhibition, % at 9.99 µM; actives 0.35% (n = 380,000); AID 720647;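 active = drop in luminescence signal, shown as inhibition above about 50% in the replicate tests, limit read from the data, passing the limit was not always enough; inconclusive = probably only some replicates passing the limit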;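 note: agonist challenge used bursicon conditioned medium at about half maximal strength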
Xi reactivation – X-chromosome reactivation activator; XiGFP mouse fibroblasts, % GFP-positive cells imaging, 3 d; cells co-treated with 5-aza-dC sensitizer; scaled so ellipticine positive control = 100%; actives 0.055% (n = 360,000); AID 743238; activation, % at 7.58 µM;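 active = mean normalized replicate activation at least 10% and every replicate at or above 10%; inconclusive = only one of the two criteria met; inactive = mean below 10% and not all replicates reach 10%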;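 note: 0% = median of on-plate neutral control wells and 100% = ellipticine 6 µM median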
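System: SV40-immortalized XiGFP fibroblast cells, line 68-5-11 / Incubation: 3-day compound exposure, then 15 min fixation at room temperature / Compound: single concentration per compound, delivered by pin transfer / Buffer or medium: DMEM plus 5-aza-dC sensitizer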
An asterisk follows results filed as active.

What do the screens show for `O=C(C1=C(Nc2ccccc2)c2ccccc2S(=O)(=O)N1)c1ccccc1`?
TWEAK Fn14 block: 74*; FN deposit inh: -3; EWS-Fli inh: 5; TROY NFkB inh: 55*; Xi reactivation: 0

How did Cn1nnnc1Sc1ncnc2scc(-c3cccc(Br)c3)c12 do in these assays?
TWEAK Fn14 block: 99*; FN deposit inh: -11; EWS-Fli inh: inconclusive; TROY NFkB inh: 67*; LGR2 antag: 4; Xi reactivation: 0

How did O=C(c1cc(-c2ccc3c(c2)OCO3)on1)N1CCN(c2ccc(F)cc2)CC1 do in these assays?
TWEAK Fn14 block: -11; TROY NFkB inh: -22; LGR2 antag: -13

How did COc1ccccc1NC(=O)N1CCCCN2[C@H](C1)[C@@H](c1ccc(C#CC3CC3)cc1)[C@@H]2CO do in these assays?
EWS-Fli inh: -6

How did C#CCOCCOCCOCCNc1nc(N2CCN(C(=O)CCCCCCCCCCNC(=O)[C@H](CCCCN)n3cc(C[C@@H](C)CC)nn3)CC2)nc(N2CCN(C(=O)CCCCCCCCCCNC(=O)[C@H](CCCCN)n3cc(C[C@@H](C)CC)nn3)CC2)n1 do in these assays?
TWEAK Fn14 block: 51*; TROY NFkB inh: 65*

How did Cn1c(C(C#N)C(=O)c2sc3ccccc3c2Cl)nc2ccccc21 (stereo unspecified) do in these assays?
TWEAK Fn14 block: 2; FN deposit inh: 0; TROY NFkB inh: 0

How did CC(C)COC(=O)N(C)C[C@H]1OCc2ccccc2-c2ccccc2C(=O)N([C@H](C)CO)C[C@@H]1C do in these assays?
FN deposit inh: -20; Xi reactivation: 0

What do the screens show for `COc1ccc2c3c([nH]c2c1)[C@H](CO)N(Cc1ccccc1)CC31CCN(C(=O)Cc2ccccc2)CC1`?
EWS-Fli inh: -14; LGR2 antag: 15; Xi reactivation: 0

Results for CNC(=O)C[C@@H]1CC[C@@H]2[C@@H](COc3ccc(NC(=O)c4cc(F)cc(F)c4)cc3C(=O)N2C)O1 ?
FN deposit inh: -6; EWS-Fli inh: 1; LGR2 antag: 7; Xi reactivation: 0

Results for Cc1ccc2nc(-c3ccc(NC(=S)NC4CC(C)(C)NC(C)(C)C4)cc3)sc2c1 ?
TWEAK Fn14 block: 27; FN deposit inh: -10; EWS-Fli inh: 15; TROY NFkB inh: -5; LGR2 antag: 62*; Xi reactivation: 0

How did CCn1cc(/C=C(\NC(=O)c2ccccc2F)C(=O)NCCCN2CCOCC2)c2ccccc21 do in these assays?
TWEAK Fn14 block: 68*; FN deposit inh: 1; TROY NFkB inh: -23; LGR2 antag: 6; Xi reactivation: 0

What do the screens show for `COc1ccc(NC(=O)C(=O)NCCC2CCCCN2S(=O)(=O)c2cccs2)cc1` (stereo unspecified)?
TWEAK Fn14 block: 22; FN deposit inh: 12; EWS-Fli inh: 58*; TROY NFkB inh: 3; LGR2 antag: 1; Xi reactivation: 1

How did C[C@H]1CN([C@@H](C)CO)C(=O)Cc2cc(NC(=O)Nc3ccc(C(F)(F)F)cc3)ccc2O[C@H]1CN(C)S(=O)(=O)c1ccc(Cl)cc1 do in these assays?
EWS-Fli inh: 57*; LGR2 antag: -11; Xi reactivation: -1

Results for COC(=O)c1cn(CC(=O)N2CCOCC2)nn1 ?
EWS-Fli inh: 8

Results for CCOc1ccc(C(=O)SC2=NCCS2)cc1 ?
TWEAK Fn14 block: 63*; TROY NFkB inh: 36

Results for CN(C)C(=O)c1cccc(-c2ccccc2[C@H]2[C@H](C#N)N(C(=O)C3CCCC3)[C@H]2CO)c1 ?
FN deposit inh: -14; EWS-Fli inh: 2; LGR2 antag: 12; Xi reactivation: 0

Results for COc1ccc(C(=O)Nc2cccc(/C=C/c3nc4ccccc4c(=O)[nH]3)c2)cc1 ?
TWEAK Fn14 block: 57*; FN deposit inh: 17; EWS-Fli inh: 8; TROY NFkB inh: 27; LGR2 antag: 3; Xi reactivation: 0

What do the screens show for `O=C(Nc1cccnc1)c1cn(-c2ccccc2)nc1-c1cccs1`?
TWEAK Fn14 block: 3; FN deposit inh: 2; TROY NFkB inh: -41

Results for COc1ccc(-c2csc3ncnc(Cl)c23)cc1 ?
TWEAK Fn14 block: 13; FN deposit inh: 8; EWS-Fli inh: 16; TROY NFkB inh: -3; LGR2 antag: 0; Xi reactivation: 0

Results for Cc1nc([N+](=O)[O-])c(Br)n1CC(=O)c1ccc(Cl)cc1 ?
TWEAK Fn14 block: 46; TROY NFkB inh: 23

What do the screens show for `C[C@@H]1CN([C@@H](C)CO)C(=O)c2cc(-c3ccccc3)cnc2O[C@H]1CN(C)C(=O)c1cccc(F)c1`?
FN deposit inh: -25; EWS-Fli inh: 5; LGR2 antag: -6; Xi reactivation: -1

How did CCOC(=O)C(=NC(C)CC)NNc1cccc(C(F)(F)F)c1 (stereo unspecified) do in these assays?
TWEAK Fn14 block: 58*; FN deposit inh: -8; TROY NFkB inh: 0; LGR2 antag: 2; Xi reactivation: 0

How did CCN1CCN(C(=O)CN2C(=O)c3ccccc3S2(=O)=O)CC1 do in these assays?
TWEAK Fn14 block: 28; FN deposit inh: -4; EWS-Fli inh: -43; TROY NFkB inh: 62*; LGR2 antag: -95; Xi reactivation: 0

Results for CC(=O)Nc1ccc(NC(=O)c2cc(-c3cc(C)cc(C)c3O)n[nH]2)cc1 ?
TWEAK Fn14 block: 19; FN deposit inh: -2; EWS-Fli inh: -39; TROY NFkB inh: 4; LGR2 antag: -10; Xi reactivation: 0

What do the screens show for `CCCNC(=O)N1CCC2(CC1)CN(C(=O)CC1CC1)[C@H](CO)c1c2c2ccc(OC)cc2n1C`?
FN deposit inh: -2; Xi reactivation: 0

Results for COC(=O)C1=C(C)N(Cc2ccc(C(F)(F)F)cc2)C(=NCc2ccc(C(F)(F)F)cc2)NC1c1cccc(F)c1 (stereo unspecified) ?
FN deposit inh: -13; EWS-Fli inh: 57*; LGR2 antag: 9; Xi reactivation: 1

What do the screens show for `CN(C)C(=O)c1ccc(-c2ccc([C@H]3[C@@H](CO)N4CCCCN(C(=O)C5CCCC5)C[C@H]34)cc2)cc1`?
EWS-Fli inh: 9

What do the screens show for `Cc1cc(C)n(C(=O)/C(C#N)=N/Nc2cc(Cl)cc(Cl)c2)n1`?
TWEAK Fn14 block: 51*; TROY NFkB inh: 68*

How did COCC(=O)N1C[C@H](C)[C@H](OC)CN(C)C(=O)c2ccc(NC(=O)Nc3cccc(F)c3)cc2OC[C@@H]1C do in these assays?
FN deposit inh: 10; EWS-Fli inh: 56*; LGR2 antag: 5; Xi reactivation: 0
